From ChEMBL document CHEMBL4732220, “Design, synthesis and biological evaluation of mono- and bisquinoline methanamine derivatives as potential antiplasmodial agents” (Bioorg Med Chem Lett, 2021)

Legend:
[1] = Cytotoxicity against human HeLa cells assessed as cell viability at 20 uM relative to control; type: cell-based; conditions: read-out: Activity
In short: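 Mammalian HeLa cells incubated with test compound at a single 20 µM concentration. Read-out is the percentage of viable cells remaining after incubation.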

Plasmodium falciparum [2] = assay: Antiplasmodial activity against chloroquine-sensitive Plasmodium falciparum 3D7 assessed as parasite growth inhibition; type: functional, organism-based
In short: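 In vitro growth inhibition of P. falciparum 3D7. IC50 reported in µM, with 20 µM as the highest concentration tested.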

Plasmodium falciparum [3] = assay: Antimalarial activity against synchronized ring stage chloroquine-sensitive Plasmodium falciparum assessed as parasite growth inhibition incubated for 48 hrs in presence of 10% human plasma by hypoxanthine assay; type: functional, organism-based

## COc1nc2ccc(F)cc2cc1CNCc1cccs1
[1]
  viability at 20 µM: 93.5%
Plasmodium falciparum [2]
  IC50: > 20 µM

## COc1nc2ccccc2cc1CN(Cc1ccccn1)Cc1cc2ccccc2nc1OC
[1]
  viability at 20 µM: 89%
Plasmodium falciparum [2]
  IC50: 3.5 µM

## COc1nc2ccc(C)cc2cc1CN(Cc1cccs1)Cc1cc2cc(C)ccc2nc1Cl
[1]
  viability at 20 µM: 87.9%
Plasmodium falciparum [2]
  IC50: 12.6 µM

## Oc1ccc2nc(Cl)c(CN(Cc3ccccn3)Cc3cc4cc(O)ccc4nc3Cl)cc2c1
[1]
  viability at 20 µM: 88.8%
Plasmodium falciparum [2]
  IC50: 2.5 µM

## Clc1nc2ccccc2cc1CN(Cc1ccccn1)Cc1cc2ccccc2nc1Cl
[1]
  viability at 20 µM: 90.6%
Plasmodium falciparum [2]
  IC50: > 20 µM

## COc1nc2ccccc2cc1CN(Cc1ccccn1)Cc1cc2ccccc2nc1Cl
[1]
  viability at 20 µM: 89.9%
Plasmodium falciparum [2]
  IC50: > 20 µM

## Cc1cc(C)c2cc(CNCc3cccnc3)c(Cl)nc2c1
[1]
  viability at 20 µM: 77.2%
Plasmodium falciparum [2]
  IC50: > 20 µM

## COc1nc2cc(C)cc(C)c2cc1CNCc1cccs1
[1]
  viability at 20 µM: 87.5%
Plasmodium falciparum [2]
  IC50: > 20 µM

## COc1nc2cc(C)cc(C)c2cc1CN(Cc1ccccn1)Cc1cc2c(C)cc(C)cc2nc1OC
[1]
  viability at 20 µM: 90.1%
Plasmodium falciparum [2]
  IC50: 2.8 µM

## Clc1ccc2nc(Cl)c(CN(c3ccccc3)c3nnc(-c4ccccc4)o3)cc2c1
Plasmodium falciparum [3]
  IC50: 0.089 µM

## COc1nc2cc(C)cc(C)c2cc1CNCc1ccccn1
[1]
  viability at 20 µM: 56.7%
Plasmodium falciparum [2]
  IC50: 0.23 µM

## COc1ccc2nc(OC)c(CNCc3cccnc3)cc2c1
[1]
  viability at 20 µM: 100%
Plasmodium falciparum [2]
  IC50: 12.8 µM

## COc1nc2ccc(C)cc2cc1CNCc1cccnc1
[1]
  viability at 20 µM: 99.5%
Plasmodium falciparum [2]
  IC50: 13.4 µM

## Cc1ccc2nc(Cl)c(CN(Cc3ccccn3)Cc3cc4cc(C)ccc4nc3Cl)cc2c1
[1]
  viability at 20 µM: 93%
Plasmodium falciparum [2]
  IC50: > 20 µM

## C=C[C@H]1CN2CC[C@H]1C[C@H]2[C@H](O)c1ccnc2ccc(OC)cc12 [QUININE]
Plasmodium falciparum [3]
  IC50: 0.826 µM

## COc1nc2cc(C)cc(C)c2cc1CN(Cc1cccs1)Cc1cc2cc(C)ccc2nc1Cl
[1]
  viability at 20 µM: 86%
Plasmodium falciparum [2]
  IC50: > 20 µM

## COc1ccc2nc(OC)c(CNCc3cccs3)cc2c1
[1]
  viability at 20 µM: 93.2%
Plasmodium falciparum [2]
  IC50: > 20 µM

## Clc1nc2ccccc2cc1CNCc1ccncc1
[1]
  viability at 20 µM: 73.7%
Plasmodium falciparum [2]
  IC50: 2.3 µM

## COc1nc2ccccc2cc1CN(Cc1ccco1)Cc1cc2cc(C)ccc2nc1Cl
[1]
  viability at 20 µM: 84.4%
Plasmodium falciparum [2]
  IC50: 12.8 µM

## COc1nc2ccccc2cc1CNCc1cccnc1
[1]
  viability at 20 µM: 89.9%
Plasmodium falciparum [2]
  IC50: 13.4 µM

## Clc1nc2ccccc2cc1CNCc1ccccn1
[1]
  viability at 20 µM: 65.6%
Plasmodium falciparum [2]
  IC50: > 20 µM

## COc1nc2cc(C)cc(C)c2cc1CNCc1ccncc1
[1]
  viability at 20 µM: 60.7%
Plasmodium falciparum [2]
  IC50: 12 µM

## COc1ccc2nc(Cl)c(CN(Cc3cccs3)Cc3cc4cc(C)ccc4nc3OC)cc2c1
[1]
  viability at 20 µM: 103%
Plasmodium falciparum [2]
  IC50: 13.4 µM

## COc1nc2ccc(F)cc2cc1CN(Cc1cccnc1)Cc1cc2cc(C)ccc2nc1Cl
[1]
  viability at 20 µM: 92.6%
Plasmodium falciparum [2]
  IC50: 9.6 µM

## COc1nc2ccc(Cl)cc2cc1CNCc1cccnc1
[1]
  viability at 20 µM: 100%
Plasmodium falciparum [2]
  IC50: 16.8 µM

## Cc1ccc2nc(Cl)c(CN(Cc3cccnc3)Cc3cc4c(C)cc(C)cc4nc3Cl)cc2c1
[1]
  viability at 20 µM: 80.3%
Plasmodium falciparum [2]
  IC50: 7.6 µM

## COc1nc2ccc(C)cc2cc1CNCc1cccs1
[1]
  viability at 20 µM: 99.7%
Plasmodium falciparum [2]
  IC50: > 20 µM

## Fc1ccc2nc(Cl)c(CN(Cc3ccccn3)Cc3cc4cc(F)ccc4nc3Cl)cc2c1
[1]
  viability at 20 µM: 98.7%
Plasmodium falciparum [2]
  IC50: 9.8 µM

## COc1nc2ccccc2cc1CNCc1ccncc1
[1]
  viability at 20 µM: 69.9%
Plasmodium falciparum [2]
  IC50: 2.1 µM

## COc1ccc2nc(OC)c(CN(Cc3ccccn3)Cc3cc4cc(OC)ccc4nc3OC)cc2c1
[1]
  viability at 20 µM: 79.5%
Plasmodium falciparum [2]
  IC50: 3.4 µM

## COc1ccc2nc(Cl)c(CN(Cc3cccs3)Cc3cc4c(C)cc(C)cc4nc3OC)cc2c1
[1]
  viability at 20 µM: 85.4%
Plasmodium falciparum [2]
  IC50: > 20 µM

## COc1ccc2nc(Cl)c(CN(Cc3ccccn3)Cc3cc4cc(OC)ccc4nc3Cl)cc2c1
[1]
  viability at 20 µM: 83.8%
Plasmodium falciparum [2]
  IC50: > 20 µM

## COc1ccc2nc(OC)c(CN(Cc3cccs3)Cc3cc4cc(C)ccc4nc3Cl)cc2c1
[1]
  viability at 20 µM: 99.2%
Plasmodium falciparum [2]
  IC50: 0.93 µM

## COc1nc2ccc(F)cc2cc1CNCc1cccnc1
[1]
  viability at 20 µM: 97.2%
Plasmodium falciparum [2]
  IC50: 17.9 µM

## COc1nc2ccccc2cc1CN(Cc1cccnc1)Cc1cc2cc(C)ccc2nc1Cl
[1]
  viability at 20 µM: 98.3%
Plasmodium falciparum [2]
  IC50: 9.8 µM

## COc1nc2ccccc2cc1CNCc1cccs1
[1]
  viability at 20 µM: 89.9%
Plasmodium falciparum [2]
  IC50: > 20 µM

## COc1nc2ccc(F)cc2cc1CN(Cc1cccs1)Cc1cc2cc(C)ccc2nc1Cl
[1]
  viability at 20 µM: 95.2%
Plasmodium falciparum [2]
  IC50: 11.3 µM

## COc1nc2ccccc2cc1CNCc1ccco1
[1]
  viability at 20 µM: 88.9%
Plasmodium falciparum [2]
  IC50: > 20 µM

## COc1nc2cc(C)cc(C)c2cc1CNCc1cccnc1
[1]
  viability at 20 µM: 76.7%
Plasmodium falciparum [2]
  IC50: > 20 µM

## COc1nc2ccc(C)cc2cc1CN(Cc1ccccn1)Cc1cc2cc(C)ccc2nc1OC
[1]
  viability at 20 µM: 93.3%
Plasmodium falciparum [2]
  IC50: > 20 µM

## COc1nc2ccccc2cc1CNCc1ccccn1
[1]
  viability at 20 µM: 44.3%
Plasmodium falciparum [2]
  IC50: 1.4 µM

## COc1nc2cc(C)cc(C)c2cc1CN(Cc1cccnc1)Cc1cc2cc(C)ccc2nc1Cl
[1]
  viability at 20 µM: 77.6%
Plasmodium falciparum [2]
  IC50: 12.3 µM
